Key:
HER2 (SKBR3 cells) = HER2 (SKBR3 cells) (Homo sapiens, UniProt P04626); assay: In vitro receptor competitive binding assay; details: TP1623 0-500 nmol/L, 30 minutes at 4°C, then tracer 2 h at 4°C
Procedure, shortened: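 SKBR3 cells at 2–4 × 10^4/well were seeded the day before. Unlabelled test compound was added at 0, 1, 5, 25, 50 and 500 nmol/L final, in triplicate, for 30 min at 4°C. 99mTc tracer (462 KBq/0.1 μg) followed for 2 h at 4°C. Cells were washed three times in ice-cold PBS, trypsin-digested and gamma-counted. Count was plotted against competitor concentration.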

HER2 = details: cited from earlier work

competitive inhibition of binding of 99mTc-TP1623 to HER2 (HER2 (SKBR3 cells))	Sequence	affinity for HER2 (HER2)
could competitively inhibit the binding	G (D) AGG-Aba-YCFPDEEGACY-NH2 [TP1623]	
	YCFPDEEGACY	high affinity

Reference: article PMC5447658 (Translational Oncology, 2017)
